Results taken from article PMC7814465 (Cell reports, 2020).

Columns and labels:
Impβ = assay: Pull-down from HeLa cytosol, Impβ; assay type: binding; conditions: biotinylated peptide, western blot
How it was run: (§1)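 Biotin-DPR bait (5 μg per 10 μl beads) immobilised overnight with 2 mg/ml ovalbumin. Prey bound in B-buffer with 2 mg/ml BSA, washed without BSA, eluted in 2× SDS loading buffer. Two independent replicates.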

Imp7 = assay: Pull-down from HeLa cytosol, Imp7; assay type: binding; conditions: biotinylated peptide, western blot
How it was run: as §1

Impα3 = assay: Pull-down from HeLa cytosol, Impα3; assay type: binding; conditions: biotinylated peptide, western blot
How it was run: as §1

Impα3 (His-Impα3) = assay: SDD-AGE oligomer formation, Impα3; assay type: biochemical, rat; conditions: 10-fold molar excess: 2 μM importin, 20 μM TMR-DPR, pH 7.5, 200 mM NaCl, 1 h RT
GAPDH in HeLa cytosol = assay: Sedimentation assay from HeLa cytosol, GAPDH; assay type: biochemical; conditions: highest GR/PR concentrations
[1] = system: Impβ (His-S-Impβ, in the absence of Impα); assay: Sedimentation assay, Impβ alone; assay type: biochemical
How it was run: (§2)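 Protein was 1 µM purified NTR alone, or 500 nM Impα with 500 nM Impβ. Samples were centrifuged 15 min at 21,000 g, 4°C. Equal volumes of supernatant and pellet were analysed by SDS-PAGE with Sypro-Ruby stain or western blot.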

CRM1 = assay: Sedimentation assay, CRM1; assay type: biochemical
How it was run: as §2

TNPO1 (His-TNPO1) = assay: SDD-AGE oligomer formation, TNPO1; assay type: biochemical; conditions: 10-fold molar excess: 2 μM importin, 20 μM TMR-DPR, pH 7.5, 200 mM NaCl, 1 h RT
[2] = system: shuttling reporter (NLS and nuclear export signal); conditions: HeLa cells incubated with peptides; ref Shi et al., 2017; cited from earlier work
[3] = system: TDP-43 (TDP-43-Tev-MBP/MBP-Tev-TDP-43-GFP); assay: TDP-43 condensate formation with DPRs, microscopy; assay type: biochemical; conditions: TMR-labeled DPR, equimolar (1x) or two-fold (2x), 2 μM TDP-43/TDP-43-GFP, Tev cleavage, 200 mM NaCl, pH 7.5
How it was run: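 Size-exclusion-purified TDP-43-MBP-His (2 μM) was mixed with substoichiometric MBP-TDP-43-GFP-His (1:4–1:5). Condensates were imaged by laser scanning confocal microscopy.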

Impb = conditions: FRET sensors and bead Halo assays; ref Hayes et al., 2019; cited from earlier work
TDP-43 [4] = assay: TDP-43 turbidity assay; assay type: biochemical; conditions: n = 3
How it was run: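 TDP-43-MBP-His (Ni-NTA then amylose purified) and TNPO1 were buffer-exchanged into 20 mM HEPES-NaOH pH 7.4, 150 mM NaCl, 1 mM DTT. TDP-43 at 5 µM final was combined with 2 µM DPR peptide (PBS control), 5 µM TNPO1, or both. Phase separation was started with 1 µg/ml Tev protease, and absorbance at 395 nm was followed over 16 h. Values were normalized to TDP-43 plus Tev alone.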

TDP-43 condensates = assay: Suppression of phase separation of TDP-43 alone by NTRs; assay type: biochemical; conditions: equimolar NTR, 5 μM TDP-43, Tev cleavage
How it was run: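 TDP-43-MBP-His (Ni-NTA then amylose purified) and TNPO1 were buffer-exchanged into 20 mM HEPES-NaOH pH 7.4, 150 mM NaCl, 1 mM DTT. TDP-43 at 5 μM, with or without 5 μM TNPO1, was started with 1 μg/ml Tev protease. Absorbance at 395 nm was read over 16 h and normalised to TDP-43 + Tev alone.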

[5] = system: GR- or PR-induced TDP-43 condensates; assay: Suppression of GR- or PR-induced TDP-43 condensates by NTRs; assay type: biochemical; conditions: equimolar NTR; TMR-GR25 or TMR-PR25; Tev cleavage
How it was run: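 SEC-purified TDP-43-MBP-His (2 μM) was mixed with MBP-TDP-43-GFP-His at 1:4–1:5, together with equimolar TMR-labelled DPR, with or without NTRs. Mixing preceded cleavage with 100 μg/ml His-Tev in 50 mM Tris pH 7.5, 200 mM NaCl, 2 mM DTT. Condensates were imaged by laser scanning confocal microscopy.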

TDP-43 [6] = assay: Sedimentation of TDP-43 with GST-GR25 and NTRs; assay type: biochemical; conditions: GST-GR25, NTR added prior to Tev cleavage; three independent experiments
How it was run: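 1 µM TDP-43-MBP-His was Tev-cleaved (20 µg/ml His-Tev, 60 min, 30°C) with or without equimolar GST-tagged DPR and/or NTRs, then spun 15 min at 21,000 g, 4°C. Equal supernatant and pellet volumes were analysed by SDS-PAGE with Sypro-Ruby or western blot. Percentage of soluble cleaved TDP-43 is the mean ± SEM of three experiments, compared by one-way ANOVA with Dunnett's test.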

GST-GR25 / TDP-43 = assay: Sedimentation of GST-GR25 with TDP-43 and NTRs; assay type: biochemical; conditions: equimolar NTR; three independent experiments
How it was run: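 1 µM TDP-43-MBP-His was Tev-cleaved (20 µg/ml His-Tev, 60 min, 30°C) with or without equimolar GST-tagged DPR and/or NTRs. Samples were centrifuged 15 min at 21,000 g, 4°C. Equal volumes of supernatant and pellet were analysed by anti-GST western blot.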

TDP-43 in HeLa cytosol = assay: Suppression by NTRs of GR-induced precipitation of cytosolic TDP-43; assay type: biochemical; conditions: equimolar NTR, three independent experiments
How it was run: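 Cytosol came from digitonin-permeabilised HeLa cells, cleared at 21,000 g. TMR-DPRs were added and the mix held 15 min at 4°C, then spun at 21,000 g for 15 min. Equal volumes of pellet and supernatant were analysed by western blot.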

[7] = 10-fold molar excess of TMR-labeled DPR, n = 3
[8] = extremely high concentrations (up to 40x)

Molecule | binding in pull-down (Impβ) | binding in pull-down (Imp7) | binding in pull-down (Impα3) | oligomer formation of Impα3 (SDS-resistant) (Impα3 (His-Impα3)) | precipitation of GAPDH from HeLa cytosol (GAPDH in HeLa cytosol) | solubility of Impβ [1, 7] | precipitation of Impβ, titration [1, 8] | solubility of CRM1 (CRM1; [7]) | precipitation of CRM1, titration (CRM1; [8]) | oligomer formation of TNPO1 (SDS-resistant) (TNPO1 (His-TNPO1)) | import of shuttling reporter [2] | TDP-43 condensate formation [3] | direct binding to Impb in vitro (Impb) | effect on GR-mediated promotion of TDP-43 turbidity (TDP-43 [4]; 5 μM TNPO1, 2 μM GR20, 5 μM TDP-43, 395 nm, 16 h) | effect on TDP-43 turbidity increase in absence of GR (TDP-43 [4]; 5 μM TNPO1, 5 μM TDP-43, Tev cleavage, 395 nm) | suppression of phase separation of TDP-43 alone (TDP-43 condensates) | suppression of GR- or PR-induced TDP-43 condensates [5] | reversal of poly-GR-enhanced sedimentation of TDP-43 (TDP-43 [6]) | rescue of GST-GR25 solubility in presence of TDP-43 (GST-GR25 / TDP-43) | suppression of GR-induced precipitation of cytosolic TDP-43 (TDP-43 in HeLa cytosol)
poly-PR: arginine-rich dipeptide repeat protein species; in the experiments mostly PR25 | bound equally to both poly-GR and poly-PR | bound equally to both poly-GR and poly-PR | bound equally to both poly-GR and poly-PR | SDS-resis-tant oligomers | not precipitated | remained mainly soluble | only partial or no precipitation | remained mainly soluble | only partial or no precipitation | SDS-resis-tant oligomers | reduced import | formation of condensates | direct binding |  |  |  |  |  |  | 
TNPO1: nuclear import receptor, recombinant (protein, left off: His6, N-terminal, kept) MVWDRQTKMEYEWKPDEQGLQQILQLLKESQSPDTTIQRTVQQKLEQLNQYPDFNNYLIFVLTKLKSEDEPTRSLSGLILKNNVKAHFQNFPNGVTDFIKSECLNNIGDSSPLIRATVGILITTIASKGELQNWPDLLPKLCSLLDSEDYNTCEGAFGALQKICEDSAEILDSDVLDRPLNIMIPKFLQFFKHSSPKIRSHAVACVNQFIISRTQALMLHIDSFIENLFALAGDEEPEVRKNVCRALVMLLEVRMDRLLPHMHNIVEYMLQRTQDQDENVALEACEFWLTLAEQPICKDVLVRHLPKLIPVLVNGMKYSDIDIILLKGDVEEDETIPDSEQDIRPRFHRSRTVAQQHDEDGIEEEDDDDDEIDDDDTISDWNLRKCSAAALDVLANVYRDELLPHILPLLKELLFHHEWVVKESGILVLGAIAEGCMQGMIPYLPELIPHLIQCLSDKKALVRSITCWTLSRYAHWVVSQPPDTYLKPLMTELLKRILDSNKRVQEAACSAFATLEEEACTELVPYLAYILDTLVFAFSKYQHKNLLILYDAIGTLADSVGHHLNKPEYIQMLMPPLIQKWNMLKDEDKDLFPLLECLSSVATALQSGFLPYCEPVYQRCVNLVQKTLAQAMLNNAQPDQYEAPDKDFMIVALDLLSGLAEGLGGNIEQLVARSNILTLMYQCMQDKMPEVRQSSFALLGDLTKACFQHVKPCIADFMPILGTNLNPEFISVCNNATWAIGEISIQMGIEMQPYIPMVLHQLVEIINRPNTPKTLLENTAITIGRLGYVCPQEVAPMLQQFIRPWCTSLRNIRDNEEKDSAFRGICTMISVNPSGVIQDFIFFCDAVASWINPKDDLRDMFCKILHGFKNQVGDENWRRFSDQFPLPLKERLAAFYGV |  |  |  |  |  |  |  |  |  |  |  |  |  | effectively suppressed | did not affect | unable to abolish condensate formation of TDP-43 | suppress the GR- or PR-induced formation of TDP-43 condensates | efficiently reverted | completely rescued | efficiently suppressed GR-induced precipitation of cytosolic TDP-43
